According to ChEMBL document CHEMBL3526056, “Characterization of in vitro glucuronidation clearance of a range of drugs in human kidney microsomes: comparison with liver and intestinal glucuronidation and impact of albumin” (Drug Metab Dispos, 2012):

Experiments:
[1] = Unbound intrinsic glucuronidation clearance in human intestinal microsomes at 1 uM after 30 to 60 mins by LC-MS/MS analysis in presence of UDP-glucuronosyltransferase; format: ADME, Intestine, Microsome
Method in brief: (§1)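 Alamethicin-activated pooled microsomes (HLM 150 donors; HKM 8; HIM 18). Drug at 1 μM final, preincubated 5 min at 37°C in 0.1 M phosphate pH 7.1 with 3.45 mM MgCl2, 1.15 mM EDTA, 115 μM saccharic acid lactone. Started with […] cofactor (5 mM final), 30–60 min. Cofactor-free controls. Parent depletion by LC-MS/MS, single-exponential k. Corrected by HLM-dialysis fu,inc. Duplicates; n=3 (HIM n=1).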

[2] = Drug metabolism in human intestinal microsomes assessed as UGT1A8/2B7-mediated unbound intrinsic glucuronidation clearance at 1 uM after 30 to 60 mins by LC-MS/MS analysis in presence of 2% bovine serum albumin; format: ADME, Intestine
[3] = Glucuronidation clearance in human liver microsomes; format: ADME
[4] = Fraction unbound in human plasma
[5] = Fraction unbound in human liver microsomes at 1 uM after 30 to 60 mins by LC-MS/MS analysis in presence of 1% bovine serum albumin; format: ADME; conditions: liver microsomes
[6] = Unbound intrinsic glucuronidation clearance in human kidney microsomes at 1 uM after 30 to 60 mins by LC-MS/MS analysis in presence of UDP-glucuronosyltransferase and 1% bovine serum albumin; format: ADME, microsome
[7] = biological target: T1, UDP-glucuronosyltransferase 1A9 (Homo sapiens, UniProt O60656); test: Drug metabolism in human liver microsomes assessed as UGT1A9-mediated unbound intrinsic glucuronidation clearance at 1 uM after 30 to 60 mins by LC-MS/MS analysis in presence of 1% bovine serum albumin; format: ADME
T1 sequence (O60656 whole entry): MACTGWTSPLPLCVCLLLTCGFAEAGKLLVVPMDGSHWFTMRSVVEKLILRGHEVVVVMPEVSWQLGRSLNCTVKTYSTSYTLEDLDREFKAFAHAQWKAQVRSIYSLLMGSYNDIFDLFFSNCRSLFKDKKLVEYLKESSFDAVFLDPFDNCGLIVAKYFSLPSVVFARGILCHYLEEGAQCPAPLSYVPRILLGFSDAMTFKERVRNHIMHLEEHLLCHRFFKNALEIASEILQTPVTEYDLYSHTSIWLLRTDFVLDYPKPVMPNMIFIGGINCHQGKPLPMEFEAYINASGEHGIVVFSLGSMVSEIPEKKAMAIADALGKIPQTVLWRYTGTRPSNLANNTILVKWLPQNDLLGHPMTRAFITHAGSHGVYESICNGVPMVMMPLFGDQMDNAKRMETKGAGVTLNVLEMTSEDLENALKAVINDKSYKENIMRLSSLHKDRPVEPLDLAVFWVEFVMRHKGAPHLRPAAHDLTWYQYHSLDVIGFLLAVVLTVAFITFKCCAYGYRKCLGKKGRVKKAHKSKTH

[8] = biological target: T1, UDP-glucuronosyltransferase 1A9; test: Drug metabolism in human intestinal microsomes assessed as UGT1A9-mediated unbound intrinsic glucuronidation clearance at 1 uM after 30 to 60 mins by LC-MS/MS analysis; format: ADME, Intestine
[9] = biological target: T1, UDP-glucuronosyltransferase 1A9; test: Ratio of UGT1A9-mediated unbound intrinsic glucuronidation clearance in human intestinal microsomes to UGT1A9-mediated unbound intrinsic glucuronidation clearance in human liver microsomes at 1 uM; format: ADME
Liver microsome [10] = test: Fraction metabolized glucuronidation in human liver microsomes in presence of UDP-glucuronosyltransferase and bovine serum albumin; format: ADME
Liver microsome [11] = test: Fraction metabolized glucuronidation in human liver microsomes in presence of UDP-glucuronosyltransferase; format: ADME
[12] = Renal clearance in human; format: ADME, organism-based, Kidney; conditions: in vivo
[13] = biological target: T1, UDP-glucuronosyltransferase 1A9; test: Drug metabolism in human liver microsomes assessed as UGT1A9-mediated unbound intrinsic glucuronidation clearance at 1 uM after 30 to 60 mins by LC-MS/MS analysis; format: ADME
[14] = biological target: T1, UDP-glucuronosyltransferase 1A9; test: Ratio of UGT1A9-mediated unbound intrinsic glucuronidation clearance in human kidney microsomes to UGT1A9-mediated unbound intrinsic glucuronidation clearance in human intestinal microsomes at 1 uM; format: ADME
[15] = biological target: T1, UDP-glucuronosyltransferase 1A9; test: Ratio of UGT1A9-mediated unbound intrinsic glucuronidation clearance in human intestinal microsomes to UGT1A9-mediated unbound intrinsic glucuronidation clearance in human liver microsomes at 1 uM in presence of 1% bovine serum albumin; format: ADME
[16] = Ratio of unbound intrinsic glucuronidation clearance in human kidney microsomes in presence of 1% bovine serum albumin to unbound intrinsic glucuronidation clearance in human kidney microsomes in absence of bovine serum albumin; format: ADME, microsome
Method in brief: (§2)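 Unbound intrinsic glucuronidation clearance measured by parent-drug depletion in intestinal or kidney microsomes, once with 1% BSA and once without, under otherwise matched conditions (1 μM drug, pH 7.1 phosphate, 5 mM cofactor, 37°C). Each value was corrected for fu,inc. The ratio is the mean clearance with BSA over the mean without.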

[17] = Unbound intrinsic glucuronidation clearance in human kidney microsomes at 1 uM after 30 to 60 mins by LC-MS/MS analysis in presence of UDP-glucuronosyltransferase; format: ADME, microsome; method in brief: as §1
[18] = Glucuronidation clearance in human liver microsomes in presence of bovine serum albumin; format: ADME
Liver microsome [19] = test: Unbound intrinsic glucuronidation clearance in human liver microsomes at 1 uM after 30 to 60 mins by LC-MS/MS analysis in presence of UDP-glucuronosyltransferase and 1% bovine serum albumin; format: ADME
[20] = Ratio of unbound intrinsic glucuronidation clearance in human intestinal microsomes in presence of 1% bovine serum albumin to unbound intrinsic glucuronidation clearance in human intestinal microsomes in absence of bovine serum albumin; format: ADME, Intestine, Microsome; method in brief: as §2
[21] = biological target: T1, UDP-glucuronosyltransferase 1A9; test: Ratio of UGT1A9-mediated unbound intrinsic glucuronidation clearance in human kidney microsomes to UGT1A9-mediated unbound intrinsic glucuronidation clearance in human liver microsomes at 1 uM; format: ADME
Method in brief: (§3)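 Unbound intrinsic clearance measured by substrate depletion in kidney and liver microsomes (1 μM drug, 0.1 M phosphate pH 7.1, 5 mM cofactor, 37°C, LC-MS/MS), without or with 1% BSA. Values scaled per g tissue; ratio taken as mean scaled kidney over mean scaled liver value.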

Liver microsome [22] = test: Unbound intrinsic glucuronidation clearance in human liver microsomes at 1 uM after 30 to 60 mins by LC-MS/MS analysis in presence of UDP-glucuronosyltransferase; format: ADME; method in brief: as §1
[23] = biological target: T1, UDP-glucuronosyltransferase 1A9; test: Drug metabolism in human kidney microsomes assessed as UGT1A9-mediated unbound intrinsic glucuronidation clearance at 1 uM after 30 to 60 mins by LC-MS/MS analysis; format: ADME
[24] = Ratio of drug level blood to plasma in human; format: ADME; conditions: blood and plasma
[25] = biological target: T1, UDP-glucuronosyltransferase 1A9; test: Ratio of UGT1A9-mediated unbound intrinsic glucuronidation clearance in human kidney microsomes to UGT1A9-mediated unbound intrinsic glucuronidation clearance in human intestinal microsomes at 1 uM in presence of 1% bovine serum albumin; format: ADME
[26] = biological target: T1, UDP-glucuronosyltransferase 1A9; test: Drug metabolism in human kidney microsomes assessed as UGT1A9-mediated unbound intrinsic glucuronidation clearance at 1 uM after 30 to 60 mins by LC-MS/MS analysis in presence of 1% bovine serum albumin; format: ADME
[27] = biological target: T1, UDP-glucuronosyltransferase 1A9; test: Ratio of UGT1A9-mediated unbound intrinsic glucuronidation clearance in human kidney microsomes to UGT1A9-mediated unbound intrinsic glucuronidation clearance in human liver microsomes at 1 uM in presence of 1% bovine serum albumin; format: ADME; method in brief: as §3
[28] = Fraction unbound in human liver microsomes at 1 uM after 30 to 60 mins by LC-MS/MS analysis; format: ADME
[29] = Fraction unbound in human kidney microsomes at 1 uM after 30 to 60 mins by LC-MS/MS analysis; format: ADME
[30] = Clearance in iv dosed human; format: ADME, organism-based; conditions: in vivo
[31] = Unbound intrinsic glucuronidation clearance in human intestinal microsomes at 1 uM after 30 to 60 mins by LC-MS/MS analysis in presence of UDP-glucuronosyltransferase and 1% bovine serum albumin; format: ADME, Intestine, Microsome
[32] = Fraction unbound in human intestinal microsomes at 1 uM after 30 to 60 mins by LC-MS/MS analysis; format: ADME, Intestine, Microsome

- CL free [1]: 11.8 µL/min/mg
- CL free [2]: 0.292 mL/min/g
- CLhep predicted [3]: 3.97 mL/min/kg
- fraction unbound [4]: 0.01
- fraction unbound at 1 µM [5]: 0.18
- CL free [6]: 1370 µL/min/mg
- CL free [7]: 9.32 mL/min/g
- CL free [8]: 0.244 mL/min/g
- Ratio [9]: 0.078
- Drug metabolism (Liver microsome [10]): 0.95
- Drug metabolism (Liver microsome [11]): 0.95
- CL renal [12]: 0.01 mL/min/kg
- CL free [13]: 3.13 mL/min/g
- Ratio [14]: 15.4
- Ratio [15]: 0.128
- Ratio [16]: 4.9
- CL free [17]: 293 µL/min/mg
- CLhep predicted [18]: 3.97 mL/min/kg
- CL free (Liver microsome [19]): 233 µL/min/mg
- Ratio [20]: 4.7
- Ratio [21]: 1.2
- CL free (Liver microsome [22]): 78.2 µL/min/mg
- CL free [23]: 3.75 mL/min/g
- blood plasma ratio [24]: 0.6
- Ratio [25]: 14.8
- CL free [26]: 17.6 mL/min/g
- Ratio [27]: 1.89
- fraction unbound at 1 µM [28]: 0.83
- fraction unbound at 1 µM [29]: 0.91
- clearance [30]: 2.49 mL/min/kg
- CL free [31]: 57.8 µL/min/mg
- fraction unbound at 1 µM [32]: 0.71
Compound: COc1c(C)c2c(c(O)c1C/C=C(\C)CCC(=O)O)C(=O)OC2 [MYCOPHENOLIC ACID]
